{"source": "ChEMBL document CHEMBL4354867", "about": "“Validation and Characterization of Five Distinct Novel Inhibitors of Human Cytomegalovirus” (J Med Chem, 2020)", "key": {"[1]": {"tested_on": "Human betaherpesvirus 5", "assay": "Antiviral activity against HCMV Towne infected in human HFF cells assessed as reduction in viral DNA yields in the supernatant at 3 uM treated with compound following viral infection at MOI of 0.1 PFU/cell by US17 real time PCR analysis", "format": "functional, organism-based", "details": "strain Towne", "outline": "(§1)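 At set time points supernatants were harvested and cells lysed for DNA. Cell-associated viral DNA and supernatant viral DNA quantified by real-time PCR targeting a 151-bp conserved US17 region.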"}, "[2]": {"tested_on": "Human alphaherpesvirus 1", "assay": "Antiviral activity against HSV 1 infected in African green monkey Vero cells assessed as reduction in plaque formation incubated for 36 hrs by crystal violet staining based assay", "format": "functional, organism-based", "details": "vero", "outline": "(§2)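 Plaque reduction in Vero cells: virus adsorbed 60 min, then compound added in a carboxymethylcellulose overlay. Plaques counted after 36 h by crystal violet staining.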"}, "[3]": {"tested_on": "HFF", "assay": "Cytotoxicity against human HFF cells assessed as reduction in cell viability incubated for 72 hrs or 10 days by MTT assay", "format": "cell-based", "outline": "(§3)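 MTT assay on uninfected cells exposed to compound for 72 h or 8–10 days, matching the antiviral assay durations. MTT (5 mg/mL stock in PBS) added, then 2–3 h at 37 °C. Formazan absorbance read at 560 nm.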"}, "[4]": {"tested_on": "Human betaherpesvirus 5", "assay": "Antiviral activity against HCMV Towne infected in human HFF cells assessed as reduction in plaque formation treated with compound following viral infection at MOI of 1 PFU/cell and measured at 10 days post-infection in presence of letermovir by crystal violet staining based assay", "format": "functional, organism-based", "details": "Human betaherpesvirus 5, strain Towne, 240 h"}, "[5]": {"tested_on": "Human betaherpesvirus 5", "assay": "Antiviral activity against HCMV Towne infected in human HFF cells assessed as reduction in viral DNA replication at 3 uM treated with compound following viral infection at MOI of 0.1 PFU/cell by US17 real time PCR analysis", "format": "functional, organism-based", "details": "strain Towne", "outline": "as §1"}, "[6]": {"tested_on": "Human gammaherpesvirus 4", "assay": "Antiviral activity against EBV infected in human AKATA cells assessed as reduction in IgG-induced lytic virus replication measured at 48 hrs post-lytic induction by qRT-PCR analysis", "format": "functional, organism-based"}, "[7]": {"assay": "Antiviral activity against Mouse Cytomegalovirus Smith (ATCC VR-1399) infected in mouse MEF cells assessed as reduction in plaque formation measured after 3 days by crystal violet staining based assay", "format": "functional, cell-based, Murine cytomegalovirus (strain Smith)", "details": "Murid betaherpesvirus 1, ATCC VR-1399, MEF, 72 h; read-out: EC50", "outline": "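Plaque reduction with MCMV Smith in mouse embryonic fibroblasts, with compound in a carboxymethylcellulose overlay. Assay ended at 3 days and plaques counted after crystal violet staining.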"}, "[8]": {"tested_on": "Human alphaherpesvirus 2", "assay": "Antiviral activity against HSV 2 infected in African green monkey Vero cells assessed as reduction in plaque formation incubated for 36 hrs by crystal violet staining based assay", "format": "functional, organism-based", "details": "vero", "outline": "as §2"}, "[9]": {"tested_on": "Human betaherpesvirus 5", "assay": "Antiviral activity against pp28-luciferase expressing HCMV Towne infected in human HFF cells assessed as reduction in viral replication treated with compound immediately after viral infection at MOI of 1 PFU/cell followed by compound washout after 6 hrs and measured after 3 days by luciferase reporter gene assay", "format": "functional", "details": "strain Towne", "outline": "(§4)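 Time-of-addition in HFFs infected with HCMV Towne (MOI 1). Add-on: compound added at 0, 6, 24 or 48 hpi. Removal: compound added right after infection and washed out after 0, 6, 24 or 48 h. Luciferase read at 72 hpi.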"}, "[10]": {"tested_on": "Human betaherpesvirus 5", "assay": "Inhibition of viral protein expression in HCMV Towne infected in human HFF cells assessed as reduction in IE2 expression at 1 to 10 uM treated with compound following viral infection at MOI of 1 PFU/cell measured at 72 hrs post infection by Western blot analysis", "format": "functional, organism-based", "details": "strain Towne", "outline": "(§5)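 HFFs infected with HCMV Towne (MOI 1), then treated with compound. Lysates taken at 72 hpi, equal protein loaded on 8–10% Tris-glycine SDS-PAGE and transferred to PVDF. Primary antibodies overnight at 4 °C, HRP secondary, chemiluminescent detection; β-actin as loading control.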"}, "[11]": {"tested_on": "Human betaherpesvirus 5", "assay": "Antiviral activity against pp28-luciferase harboring UL97 C607Y mutant expressing GCV-resistant HCMV Towne infected in human HFF cells assessed as reduction in viral replication at 0.5 to 3 uM treated with compound following viral infection at MOI of 0.1 PFU/cell and measured at 72 hrs post infection by luciferase reporter gene assay", "format": "functional, organism-based", "details": "strain Towne", "outline": "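HFFs infected with GCV-resistant pp28-luciferase Towne (MOI 0.1), then treated with a compound dilution series. Luciferase, driven by the UL99 late promoter, read in cell lysates at 72 hpi. Data are mean ± SD of triplicates from a single experiment.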"}, "[12]": {"tested_on": "Human betaherpesvirus 5", "assay": "Antiviral activity against pp28-luciferase expressing HCMV Towne infected in human HFF cells assessed as reduction in viral replication treated with compound at 24 hrs post viral infection at MOI of 1 PFU/cell and measured after 3 days by luciferase reporter gene assay", "format": "functional, organism-based", "details": "strain Towne", "outline": "as §4"}, "[13]": {"tested_on": "MEF", "assay": "Cytotoxicity against mouse MEF cells assessed as reduction in cell viability at >=10 uM incubated for 72 hrs or 8 to 10 days by MTT assay", "format": "cell-based", "outline": "as §3"}, "[14]": {"tested_on": "Human betaherpesvirus 5", "assay": "Antiviral activity against HCMV TB40 infected in human HFF cells assessed as reduction in plaque formation treated with compound following viral infection at MOI of 100 PFU/wells measured at 10 days post-infection in presence of GCV by crystal violet staining based assay", "format": "functional, organism-based", "details": "Human betaherpesvirus 5, TB40, HFF, 240 h", "outline": "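HFFs were infected at about 100 plaques/well and adsorbed for 90 min. They were then overlaid with DMEM containing 0.5% carboxymethylcellulose, 4% FBS and drugs, and incubated at 37 °C. A dose-response of each drug alone gave its EC₅₀. Combinations started at twice each EC₅₀, followed by two-fold serial dilutions. Plaques were counted after crystal violet staining. The Bliss coefficient is observed over expected fold inhibition (>1 synergy, <1 antagonism, =1 additive).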"}, "[15]": {"tested_on": "Human betaherpesvirus 5", "assay": "Antiviral activity against GCV-resistant HCMV Towne infected in human HFF cells assessed as reduction in plaque formation treated with compound following viral infection and incubated for 8 to 10 days by crystal violet staining based assay", "format": "functional, organism-based", "details": "Human betaherpesvirus 5, strain Towne"}, "[16]": {"tested_on": "Human betaherpesvirus 5", "assay": "Inhibition of viral protein expression in HCMV Towne infected in human HFF cells assessed as reduction in IE1 expression at 1 to 10 uM treated with compound following viral infection at MOI of 1 PFU/cell measured at 72 hrs post infection by Western blot analysis", "format": "functional, organism-based", "details": "strain Towne", "outline": "as §5"}, "[17]": {"tested_on": "Human betaherpesvirus 5", "assay": "Antiviral activity against HCMV Towne infected in human HFF cells assessed as reduction in plaque formation treated with compound following viral infection and incubated for 8 to 10 days by crystal violet staining based assay", "format": "functional, organism-based", "details": "Human betaherpesvirus 5, strain Towne"}, "[18]": {"tested_on": "Human betaherpesvirus 5", "assay": "Antiviral activity against HCMV TB40 infected in human HFF cells assessed as reduction in plaque formation treated with compound following viral infection and incubated for 8 to 10 days by crystal violet staining based assay", "format": "functional, organism-based", "details": "Human betaherpesvirus 5, TB40, HFF"}, "[19]": {"tested_on": "Human betaherpesvirus 5", "assay": "Antiviral activity against HCMV TB40 infected in human HFF cells assessed as reduction in plaque formation at 0.5 to 3 uM treated with compound following viral infection at […] measured after 8 days by crystal violet staining analysis", "format": "functional, organism-based", "outline": "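HFFs (2 × 10⁵/well) infected with HCMV TB40 at about 100 plaques/well for 90 min. Inoculum removed, then DMEM with 0.5% CMC, 4% FBS and compound added. Incubated at 37 °C; plaques stained with crystal violet and counted at 8 dpi. Experiment repeated three times; one representative shown.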"}}, "note": "The source made the active and inactive calls. The calls are words filed in the database; no cut-off is given here."}
{"smiles": "CC(C)NC(=O)C1CCN(C(=O)c2cc3sccc3n2Cc2ccc(Cl)cc2)CC1", "values": [{"measurement": "Activity", "setting": "[1]", "result": "Active"}, {"measurement": "EC50", "setting": "[2]", "result": "Not Active"}, {"measurement": "CC50", "setting": "[3]", "result": "> 200000", "unit": "nM"}, {"measurement": "EC50", "setting": "[4]", "result": 3190, "unit": "nM"}, {"measurement": "Activity", "setting": "[5]", "result": "Active"}, {"measurement": "EC50", "setting": "[6]", "result": "Not Active"}, {"measurement": "EC50", "setting": "[7]", "result": 1000, "unit": "nM"}, {"measurement": "EC50", "setting": "[8]", "result": "Not Active"}, {"measurement": "Activity", "setting": "[9]", "result": "Active"}, {"measurement": "inhibition", "setting": "[10]", "result": "Active"}, {"measurement": "Activity", "setting": "[11]", "result": "Active"}, {"measurement": "Activity", "setting": "[12]", "result": "inactive"}, {"measurement": "Activity", "setting": "[13]", "result": "Toxic"}, {"measurement": "EC50", "setting": "[14]", "result": 1510, "unit": "nM"}, {"measurement": "EC50", "setting": "[15]", "result": 1400, "unit": "nM"}, {"measurement": "inhibition", "setting": "[16]", "result": "Active"}, {"measurement": "EC50", "setting": "[17]", "result": 4610, "unit": "nM"}, {"measurement": "EC50", "setting": "[18]", "result": 1180, "unit": "nM"}, {"measurement": "Activity", "setting": "[19]", "result": "Active"}]}
